Laboratory results published in PubChem BioAssay.
Records with an inconclusive call do not appear.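 The calls were made as follows, unless noted: active = cell viability at or below a set limit in both duplicate runs, the limit being the all-compound median minus 4 SD (cut at about 23% in these data, passing the limit was not always enough); inconclusive = no clear call, values can overlap the other calls; inactive = the rest.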

Experiments:
[1] = OD615 S. cerevisiae growth inhibition, permissive medium, pilot counter-assay, permissive growth control for S. cerevisiae lifespan shortening project (AID 705;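 active = growth inhibition above 25% in both replicates, a cutoff set 3 SD above the mean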); conditions: OD615, 24 h, at 10 µM, hits give high values
In short: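 Timing: 24 h exposure, 30 °C / Material: Saccharomyces cerevisiae strain carrying genetically modified DeaD replicative-lifespan system / Signal: OD at 615 nm / Compound: 10 µM single dose, 0.25% DMSO / Medium: SC raffinose/galactose permissive medium / Evaluation: reduction in yeast growth (OD615)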

[2] = Restrictive medium S. cerevisiae growth inhibition, OD615, pilot screen of yeast lifespan reduction project, restrictive growth control (AID 706;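 active = growth inhibition above a set limit, 3 SD over mean compound inhibition, in both replicates, cut at about 43% in these data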;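 also: modified DeaD lifespan yeast strain shifted to restrictive glucose medium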); conditions: OD615, 48 h, at 10 µM, hits give high values
In short: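 System: Engineered S. cerevisiae DeaD strain | Detection: OD615 | Buffer or medium: CSMM-D glucose medium | Doses: 10 µM compound, 0.25% DMSO | Timing: 4 h pre-growth plus 48 h compound exposure, 30 °C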

[3] = viability gain of MRP-1-high H69AR cells under doxorubicin, pilot screen, MRP-1 activator project, CellTiter-Glo, duplicate (AID 807;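 active = viability increase at or above a cutoff of the median across tested compounds plus 3 SD, cut at about 8.5% in these data, passing the limit was not always enough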;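 also: compound pretreatment 18-22 h then 72 h combined with doxorubicin; 0% = doxorubicin alone and 100% = vehicle without doxorubicin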); conditions: H69AR viability with doxorubicin, CellTiter-Glo luminescence; at 10 µM; hits give high values
[4] = growth suppression of beta-catenin knockout HCT116, pilot screen, human colon tumor cells (AID 823); conditions: CellTiter-Glo, 60 h, at 10 µM, hits give low values;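 also: 0% = wells killed by 20 µM Hyamine and 100% = untreated DMSO cell wells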
[5] = growth suppression of PTEN-deleted HCT116, pilot screen, cell-based, HCT116 clonal line, CellTiter-Glo (AID 824;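 active = viability at or below 27.92% in each of two runs, the all-compound median minus 4 SD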;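 also: 0% = 20 µM Hyamine control and 100% = vehicle cell control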); conditions: 60 h, at 10 µM, hits give low values
[6] = inhibitors of the yeast RAM network, pilot screen, dse1pr::URA3 reporter, 5-FOA selection (AID 869;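 active = inhibition over a set limit, the all-compound mean plus 3 SD, in both replicate runs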;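 also: 0% = DMSO wells with no growth and 100% = 10 µM 1-NA-PP1 with full growth; RAM network block rescues cells from 5-FOA so hits raise OD615 growth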); conditions: S. cerevisiae dse1pr::URA3 5-FOA growth, OD615, 2 d; at 10 µM; hits give high values; strain carries analog-sensitive mutant Cbk1 kinase
[7] = RAM signaling pathway blockade in yeast – S. cerevisiae, Pdr1DBD-CYC8 efflux-inhibited sensitized strain, primary screen (AID 1298;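 active = RAM network inhibition above 8.4% in each of two replicates, 3 SD over the compound average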;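 also: 0% = DMSO untreated cells without growth and 100% = 10 µM 1-NA-PP1 full growth; higher means more yeast growth rescued from 5-FOA killing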); conditions: S. cerevisiae cbk1-as DSE1-URA3 strain, 5-FOA growth OD615, 2 d; at 50 µM; hits give high values

Cc1ccc(S(=O)(=O)Cc2ccc(C(=O)N3CCN(c4ccccn4)CC3)o2)cc1
inactive: growth inhibition [1] -6.39% | growth inhibition [2] -3.59% | viability increase [3] -4.22% | viability [4] 87.1% | viability [5] 79.8% | inhibition [6] 1.25% | RAM network inhibition [7] 3.12%

CC(=O)Nc1nnc(-c2ccc3c(c2)CCCC3)o1
inactive: growth inhibition [1] -12.7% | growth inhibition [2] 3.68% | viability increase [3] -0.69% | viability [4] 95% | viability [5] 88.3% | inhibition [6] 1.36% | RAM network inhibition [7] 4.21%

CN(C)CCNC(=O)c1ccc(CS(=O)(=O)c2ccc(Br)cc2)o1
inactive: growth inhibition [1] 3.18% | growth inhibition [2] 4.8% | viability increase [3] -0.05% | viability [4] 103% | viability [5] 103% | inhibition [6] 0.565% | RAM network inhibition [7] 2.81%

CCCCCn1c(SC(C)C(C)=O)nc2c1c(=O)[nH]c(=O)n2C (stereo unspecified)
inactive: growth inhibition [1] -25.6% | growth inhibition [2] -33.8% | viability increase [3] -0.88% | viability [4] 94.4% | viability [5] 88% | inhibition [6] 2.36% | RAM network inhibition [7] 2.16%

CN1CCN(c2ccccc2NC(=O)Cc2cn(C)c3ccccc23)CC1
inactive: growth inhibition [1] 3.05% | growth inhibition [2] -4.69% | viability increase [3] -2.96% | viability [4] 92.8% | viability [5] 93.7% | inhibition [6] -0.845% | RAM network inhibition [7] 2.59%

Cc1cc(C)n(-c2ncnc3sc4c(c23)CC(C)CC4)n1 (stereo unspecified)
inactive: growth inhibition [1] -1.99% | growth inhibition [2] 6.4% | viability increase [3] -0.82% | viability [4] 89.7% | viability [5] 90.7% | inhibition [6] 1.6% | RAM network inhibition [7] 0.87%

CCOC(=O)C1C(=O)CC(C)(O)C(C(=O)OCC)C1c1ccco1 (stereo unspecified)
inactive: growth inhibition [1] -11% | growth inhibition [2] -5.69% | viability increase [3] -1.04% | viability [4] 101% | viability [5] 103% | inhibition [6] 1.04% | RAM network inhibition [7] 2.45%

Cc1ccc(/C=N/c2sc3c(c2C#N)CCC3)s1
inactive: growth inhibition [1] -1.95% | growth inhibition [2] -5.03% | viability increase [3] -0.97% | viability [4] 96.1% | viability [5] 93.8% | inhibition [6] 1.21% | RAM network inhibition [7] 7%

O=C(CCN1C(=O)c2ccccc2C1=O)OCn1nnc2ccccc2c1=O
inactive: growth inhibition [1] -14.7% | growth inhibition [2] -15.3% | viability increase [3] -0.15% | viability [4] 107% | viability [5] 100% | inhibition [6] 4.12% | RAM network inhibition [7] 2.39%

Cc1cccc(NC(=O)CC2SC(=NC3CCCCC3)NC2=O)c1 (stereo unspecified)
inactive: growth inhibition [1] -5.5% | growth inhibition [2] -21.6% | viability increase [3] 0.92% | viability [4] 99.2% | viability [5] 94.9% | inhibition [6] 0.415% | RAM network inhibition [7] 4.77%

Cc1ccc(-n2c(=O)[nH]cc(C(=O)Nc3ccc4c(c3)OCO4)c2=O)cc1C
inactive: growth inhibition [1] -15.8% | growth inhibition [2] -15% | viability increase [3] 0.27% | viability [4] 107% | viability [5] 94.8% | inhibition [6] 1.78% | RAM network inhibition [7] 3.26%

Cc1ccccc1S(=O)(=O)Cc1ccc(C(=O)N2CCN(C3CCCCC3)CC2)o1
inactive: growth inhibition [1] -9.92% | growth inhibition [2] -5.71% | viability increase [3] -1.48% | viability [4] 95.1% | viability [5] 89.6% | inhibition [6] 0.385% | RAM network inhibition [7] 4.62%

O=C(CCCn1c(=O)[nH]c2ccccc2c1=O)N1CCN(c2ccccn2)CC1
inactive: growth inhibition [1] -3.37% | growth inhibition [2] -16.9% | viability increase [3] -3.43% | viability [4] 98.3% | viability [5] 96.2% | inhibition [6] 2.37% | RAM network inhibition [7] 3.32%

CCOc1cccc(=O)c2c(C)n(Cc3ccco3)c(C)c12
inactive: growth inhibition [1] -12.4% | growth inhibition [2] -8% | viability increase [3] -3.8% | viability [4] 92.1% | viability [5] 84.9% | inhibition [6] 0.975% | RAM network inhibition [7] -0.46%

COC(=O)c1ccc2c(c1)N(Cc1nc(-c3cccc(C)c3)oc1C)C(=O)C1CCCN21 (stereo unspecified)
inactive: growth inhibition [1] -13% | growth inhibition [2] -8.79% | viability increase [3] -2.37% | viability [4] 92% | viability [5] 84.3% | inhibition [6] 2.06% | RAM network inhibition [7] 5.71%

CC(C)c1cc(C(=O)Nc2ccc3c(c2)OCO3)no1
inactive: growth inhibition [1] -13.7% | growth inhibition [2] 4.26% | viability increase [3] -4.63% | viability [4] 94.2% | viability [5] 92.8% | inhibition [6] 1.88% | RAM network inhibition [7] 3.88%

CCN1CCN(C(c2ccccc2)c2sc3nc(C)nn3c2O)CC1 (stereo unspecified)
inactive: growth inhibition [1] 0.24% | growth inhibition [2] 1.3% | viability increase [3] -1.49% | viability [4] 102% | viability [5] 101% | inhibition [6] 1.31% | RAM network inhibition [7] 5.66%

O=C(C1CCN(S(=O)(=O)c2cccc3cccnc23)CC1)N1CCN(Cc2ccccc2)CC1
inactive: growth inhibition [1] 8.83% | growth inhibition [2] 5.8% | viability increase [3] 0.23% | viability [4] 105% | viability [5] 99.5% | inhibition [6] -0.39% | RAM network inhibition [7] 1.71%

O=C(Cn1cc2c(n1)CCCC2)NCc1cccc(Cl)c1
inactive: growth inhibition [1] 4.46% | growth inhibition [2] 5.37% | viability increase [3] -0.45% | viability [4] 107% | viability [5] 99.3% | inhibition [6] 1.62% | RAM network inhibition [7] 3.09%

Cc1cc(OCCN2CCCC2)ccc1C(C)C
inactive: growth inhibition [1] -4.67% | growth inhibition [2] -1.01% | viability increase [3] -1.29% | viability [4] 89.1% | viability [5] 91.3% | inhibition [6] 2.1% | RAM network inhibition [7] 8.59%

C=C1CC2C=C(NC(C)=O)CC(C1)C2 (stereo unspecified)
inactive: growth inhibition [1] -18.7% | growth inhibition [2] -12.7% | viability increase [3] -0.27% | viability [4] 98.6% | viability [5] 95.6% | inhibition [6] 1.1% | RAM network inhibition [7] 4.47%

CCC(C)NS(=O)(=O)c1ccc(NC(=O)c2c(-c3ccccc3)noc2C)cc1 (stereo unspecified)
inactive: growth inhibition [1] -6.46% | growth inhibition [2] -11% | viability increase [3] -0.12% | viability [4] 86.3% | viability [5] 71.1% | inhibition [6] 0.48% | RAM network inhibition [7] 5.94%

O=c1c(/C=N/O)c(Nc2ccccc2)nc2ccccn12
inactive: growth inhibition [1] -10.8% | growth inhibition [2] 10.2% | viability increase [3] -6.27% | viability [4] 93.8% | viability [5] 76.5% | inhibition [6] 0.56% | RAM network inhibition [7] 4.18%

Cc1nc2c3ccccc3n(CC#N)c(=O)n2n1
inactive: growth inhibition [1] -11.8% | growth inhibition [2] -5.63% | viability increase [3] -3.78% | viability [4] 99.9% | viability [5] 95.8% | inhibition [6] 2.66% | RAM network inhibition [7] 0.21%

O=C1c2ccccc2C(=O)N1CCCc1nc(-c2ccc(Cl)cc2)no1
inactive: growth inhibition [1] -1.86% | growth inhibition [2] -5.26% | viability increase [3] -1.79% | viability [4] 102% | viability [5] 100% | inhibition [6] 4.25% | RAM network inhibition [7] 2.37%

COc1ccccc1-c1coc2cc(O)cc(O)c2c1=O
inactive: growth inhibition [1] 3.81% | growth inhibition [2] 9.45% | viability increase [3] 0.63% | viability [4] 93.4% | viability [5] 92.6% | inhibition [6] 0.26% | RAM network inhibition [7] 0.05%

CCOc1ccc(N2CCCCn3c2nc2c3c(=O)[nH]c(=O)n2C)cc1
inactive: growth inhibition [1] -21.9% | growth inhibition [2] -16.5% | viability increase [3] -1.1% | viability [4] 97.8% | viability [5] 98% | inhibition [6] 1.5% | RAM network inhibition [7] 2.47%

Brc1ccccc1OCCCN1CCOCC1
inactive: growth inhibition [1] -11.7% | growth inhibition [2] -9.51% | viability increase [3] 1.1% | viability [4] 97.8% | viability [5] 98.2% | inhibition [6] 1.48% | RAM network inhibition [7] 4.22%

C=CCOC(=O)CCP(=O)(CCC(=O)OCC=C)c1ccccc1
inactive: growth inhibition [1] 5.05% | growth inhibition [2] 1.05% | viability increase [3] -1.13% | viability [4] 96.5% | viability [5] 98.8% | inhibition [6] -0.22% | RAM network inhibition [7] -1.29%

CCNS(=O)(=O)c1ccc(NC(=O)c2cccnc2)cc1
inactive: growth inhibition [1] 1.24% | growth inhibition [2] 8.7% | viability increase [3] 0.48% | viability [4] 95% | viability [5] 99.6% | inhibition [6] 1.61% | RAM network inhibition [7] 6.74%

O=C1CCCc2sccc2N1
inactive: growth inhibition [1] -6.83% | growth inhibition [2] -3.71% | viability increase [3] -1.57% | viability [4] 106% | viability [5] 96.9% | inhibition [6] 0.26% | RAM network inhibition [7] 2.15%

COC(=O)c1ccc(C2C(C(C)=O)=C(C)Nc3ncnn32)cc1 (stereo unspecified)
inactive: growth inhibition [1] -8.45% | growth inhibition [2] 9.82% | viability increase [3] -1.07% | viability [4] 108% | viability [5] 98.7% | inhibition [6] 1.9% | RAM network inhibition [7] 2.09%

CCOC(=O)c1c(C)c(-c2ccccc2)n(CC(=O)N2CCN(C)CC2)c1C
inactive: growth inhibition [1] -19% | growth inhibition [2] -24.2% | viability increase [3] -2.94% | viability [4] 102% | viability [5] 102% | inhibition [6] 2.83% | RAM network inhibition [7] 2.67%
